# CASP6 VEID inh – human caspase-6 inhibitors, primary screen, biochemical, VEID-R110 fluorescence, single point, set 2; AID 686996, 2013; purified caspase-6, Z-VEID-R110 cleavage fluorescence; inhibition, % at 12.5 µM; hit rate 0.53% among 350,000; P55212;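 active = mean inhibition across replicates at least about 35%, with every replicate also reaching that limit, limit read from the data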;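 also: 0% = median of neutral control wells and 100% = no fluorescence left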
# ASAP1 GAP inh – inhibitors of human ASAP1 ArfGAP activity, primary screen, biochemical, fluorescence polarization; hit rate 0.19% among 360,000; AID 624377, 2012; inhibition, % at 16.5 µM; Arf-GAP with SH3 domain, ANK repeat and PH domain-containing protein 1 (Homo sapiens), …; ASAP1-stimulated ARF1 GTP hydrolysis, GDP FP detection; in the data active = inhibition above about 25%;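 also: 0% = vehicle with enzyme and substrate and 100% = no enzyme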
# LEDGF integ inh – blockers of LEDGF/p75-dependent integrase strand transfer – biochemical, TR-FRET, high throughput, primary screen; HIV-1 integrase (with human LEDGF/p75); TR-FRET IN-LEDGF/p75 DNA integration, Eu/Cy5; inhibition, % at 3.7 µM; hit rate 0.64% among 370,000; AID 743269, 2014;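 active = inhibition above the screen-wide mean plus 3 SD, cut at about 13% in these data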;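 also: signal is the Cy5 over europium emission ratio at 671 and 618 nm; 0% = plate median of compound wells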
# TDP2 absorb – human TDP2 enzyme inhibitors, primary screen, biochemical, epi absorbance, recombinant enzyme | Tyrosyl-DNA phosphodiesterase 2 (Homo sapiens), O95551 | T5PNP hydrolysis, p-nitrophenol absorbance 415 nm | inhibition, % at 12.8 µM | hit rate 0.34% among 370,000 | AID 720702, 2013;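 active = inhibition above the mean of all tested compounds plus 3 SD, set per campaign, cut at about 25% in these data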;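 also: 0% = DMSO with enzyme and 100% = buffer with substrate but no TDP2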
# Target sequence (O95551 whole entry, looked up): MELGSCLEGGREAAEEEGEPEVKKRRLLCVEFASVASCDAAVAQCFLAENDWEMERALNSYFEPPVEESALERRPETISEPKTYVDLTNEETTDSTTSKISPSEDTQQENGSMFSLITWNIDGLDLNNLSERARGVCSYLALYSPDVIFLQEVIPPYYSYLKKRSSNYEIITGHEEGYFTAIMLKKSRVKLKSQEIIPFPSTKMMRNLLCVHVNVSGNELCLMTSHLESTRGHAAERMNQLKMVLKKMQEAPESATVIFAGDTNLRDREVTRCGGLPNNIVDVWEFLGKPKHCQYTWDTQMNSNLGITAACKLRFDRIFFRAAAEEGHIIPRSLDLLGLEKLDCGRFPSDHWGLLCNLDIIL
#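 Read-out basis: percent inhibition. System: recombinant human TDP2. Buffer or medium: Mg2+-containing Tris-HCl buffer, pH 7.5. Repeats: single replicate. Timing: reaction 2 h, 37 °C. Benchmarks: high control without enzyme, low control DMSO plus TDP2. Probe or stimulus: 5 mM T5PNP. Doses: 12.8 µM only. Measured by: epi absorbance of p-nitrophenol freed from T5PNP by hydrolysis.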
# ARFGAP1 inhibitor – inhibitors of rat ARFGAP1 GAP activity, primary screen, biochemical, fluorescence polarization, GDP tracer; inhibition, % at 16.5 µM; Arfgap1-stimulated ARF1 GTP hydrolysis, GDP FP detection; hit rate 0.26% among 360,000; ADP-ribosylation factor GTPase-activating protein 1 (Rattus norvegicus), Q62848;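 active = inhibition above a per-plate limit, mean inhibition of low control wells plus 3 SD, cut at about 25% in these data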;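 also: 0% = DMSO wells with enzyme and 100% = wells lacking Arfgap1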
# Target sequence (Q62848 1-136 limits assumed): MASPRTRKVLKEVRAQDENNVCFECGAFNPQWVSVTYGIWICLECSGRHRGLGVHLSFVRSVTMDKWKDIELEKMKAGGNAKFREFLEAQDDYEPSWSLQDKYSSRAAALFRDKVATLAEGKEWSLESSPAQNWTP
#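 Repeats: one replicate per compound; assay system: rat Arfgap1 catalytic domain, aa 1-136; times: enzyme reaction 120 min at 25 °C after 20 min preincubation; detection: FP of antibody-bound GDP Alexa 633 tracer, ex 620/em 688 nm; benchmarks: high control wells lacking Arfgap1, low control full reaction with DMSO; reagent: human ARF1(Δ1-17)-GTP substrate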
# IN multimer act – HIV-1 IN multimer formation enhancers, counter-screen for LEDGF/p75 integration inhibitor project, biochemical, TR-FRET. shares compounds with LEDGF integ inh. TR-FRET HIV-1 integrase multimerization. activation, % at 7.7 µM. hit rate 17% among 2,000. AID 1053131, 2014; in the data active = activation above about 8.9%
# TR-FRET interf – TR-FRET optical interference artefacts, confirmation, artefact control for LEDGF/p75-dependent integration inhibitor project, biochemical, HIV-1 IN multimerization; shares compounds with LEDGF integ inh; TR-FRET optical interference counterscreen; inhibition, % at 7.7 µM; 2,000 tested, under 10 active; AID 1053135, 2014;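 active = inhibition above the mean over all tested compounds plus 3 SD, which no compound reached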;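 also: 0% = integrase with antibodies and DMSO and 100% = antibodies without integrase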
# IN-LEDGF confirm – inhibitors of HIV-1 IN-LEDGF/p75 DNA integration, confirmation, biochemical, TR-FRET; shares compounds with LEDGF integ inh; TR-FRET LEDGF/p75-dependent HIV-1 integration; inhibition, % at 3.7 µM; hit rate 36% among 2,000; AID 1053136, 2014; in the data active = inhibition above about 14%
# Numbers without * were called inactive; . = not tested or not shown. Most compounds without a hit are left out; they make up all but 1.3% or so of the library.
SMILES,CASP6 VEID inh,ASAP1 GAP inh,LEDGF integ inh,TDP2 absorb,ARFGAP1 inhibitor,IN multimer act,TR-FRET interf,IN-LEDGF confirm
CC(C)Oc1ccc(F)cc1-c1cc(C(=O)NCc2cccs2)[nH]n1,1.0,-17.0,1.3,-5.0,-3.3,.,.,.
C[C@H]1CN([C@@H](C)CO)S(=O)(=O)c2ccc(C#CCN(C)C)cc2O[C@@H]1CN(C)Cc1ccc2c(c1)OCO2,0.6,.,.,.,.,.,.,.
CN(c1ccc(C(=O)COC(=O)C2CC2)cc1)S(C)(=O)=O,-1.5,5.4,30.6*,6.0,-5.0,0.0,0.0,1.0
Cc1nn(-c2ccccc2)c(N2CCCCC2)c1/C=N/NC(=O)c1ccncc1,1.9,-3.5,1.0,8.1,-4.2,.,.,.
COc1cc(C(=O)O)c2c(c1C)OC(=O)c1c(C)cc(O)c(C=O)c1O2,.,-10.0,16.8*,6.2,-12.2,-0.3,1.5,37.5*
CN(c1ccc(NC(=O)Cc2c[nH]c3ccccc23)cc1)c1ccccn1,-2.2,3.5,-3.8,2.2,12.9,.,.,.
COc1ccccc1N(C)S(=O)(=O)c1ccc(Cl)c(C(=O)OCc2c(C)noc2C)c1,1.8,-9.1,1.1,0.5,4.1,.,.,.
O=S(=O)(Nc1ccc(Cc2ccncc2)cc1)N1CCCC1,.,2.1,24.9*,9.1,-4.3,1.2,-4.5,1.8
Cc1ccc(S(=O)(=O)NCC(C)n2nc(C)cc2C)cc1 (stereo unspecified),1.6,-2.5,-0.9,-10.2,5.2,.,.,.
COCCCNc1cc(C)nc2ccccc12,-1.7,1.1,-6.2,-8.4,4.6,.,.,.
O=C1NC(=Nc2ccc(O)cc2)S/C1=C\C=C\c1ccco1,13.2,-0.1,38.5*,18.0,-0.1,18.5*,-93.0,53.2*
C[C@H](CO)N1C[C@H](C)[C@@H](CN(C)S(=O)(=O)c2cccs2)Oc2c(NC(=O)NC3CCCCC3)cccc2C1=O,3.4,-1.6,18.1*,-18.4,1.1,0.4,-1.9,0.8
O=C(O)CCCc1nc(-c2ccc(Cl)cc2)no1,.,-6.7,-4.3,-8.6,2.3,.,.,.
CC(C)NC(=O)N(C)C[C@H]1Oc2c(NS(=O)(=O)c3ccccc3)cccc2C(=O)N([C@H](C)CO)C[C@@H]1C,-1.2,-8.0,34.6*,6.7,4.7,1.1,-3.9,0.8
CC(C=CC(O)=C1C(=O)CNC1=O)=C[C@@H](C)C1OC2(C)OC(C(=O)C3O[C@@]32C)C1C (stereo partly specified),24.7,-0.6,21.7*,-1.5,.,4.5,-23.0,11.5
Cc1ccc(CN2CCN(C(=O)CCN3C(=O)c4ccccc4C3=O)CC2)cc1,.,-4.4,79.2*,5.0,-3.1,-0.5,2.8,1.9
Clc1ccc(-c2nnc3sc(-c4ccc(Br)o4)nn23)cc1,.,2.6,3.4,-3.0,9.6,.,.,.
COc1cc(C#Cc2c(-c3cncn3C)n(C)c3ccc(-c4ccc(OC)c(OC)c4)cc23)cc(OC)c1,.,5.0,1.1,-0.7,7.8,.,.,.
O=C(CN1C(=O)NC2(CCCC2)C1=O)OCCOc1ccc(Cl)cc1,-1.9,-9.8,4.0,5.1,14.2,.,.,.
